Screening results as filed in PubChem BioAssay.
SF-1 act: activators of human nuclear receptor SF-1 | Q13285 | CHO-K1 Gal4-SF-1 LBD luciferase reporter; % increase over DMSO SF-1-specific signal | activation, % at 10 µM | 65,000 compounds, 1.9% hits | AID 522;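 active = activation above the mean activation of all tested compounds plus 3 SD, cut at about 50% in these data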
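Material: Transient Gal4-SF-1 LBD reporter, CHO-K1 | Input: 4,000 cells/well | Dosing: One dose, 10 µM compound, 1% DMSO | Incubation: 20 h compound treatment, 37 °C | Detection: SteadyLite luciferase luminescence | Evaluation: Percent activation relative to DMSO median and mock-transfected background | Benchmarks: DMSO-treated SF-1-transfected cells as negative, DMSO-treated mock-transfected cells lacking SF-1 as background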
Candida biofilm: kills Candida albicans biofilms | inhibition, % at 6 µM | AID 834 | 85,000 compounds, 0.14% hits | C. albicans biofilm + clotrimazole, Alamar Blue;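 active = inhibition above 20%; inactive = inhibition below 20%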;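 note: preformed 24 hr biofilms exposed to compound for 48 hr; 0% = biofilm without compound and 100% = blank killed by clotrimazole plus chlorhexidine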
Mac1 fbg enh: increases human CD11b/CD18 adhesion to fibrinogen; 93,000 compounds, 0.07% hits; AID 1499; activation, % at 10 µM; K562 CD11b/CD18 adhesion to fibrinogen, ATPlite luminescence;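 active = 10 µM primary screen giving 50% or more activity, confirmed by 40% or more on retest at that dose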
RORa activator: activators of human nuclear receptor RORA; P35398; CHO-K1 Gal4-RORA LBD luciferase reporter, luminescence; percent increase over mock-subtracted basal signal; activation, % at 10 µM; 65,000 compounds, 1.5% hits; AID 560;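 active = activation above the mean of all tested compounds plus 3 SD, cut at about 49% in these data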;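 note: 0% = DMSO-treated RORA cells and 100% = added signal equal to DMSO minus mock-transfected cells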
Target sequence (P35398 whole entry, looked up, the tested form may be a part): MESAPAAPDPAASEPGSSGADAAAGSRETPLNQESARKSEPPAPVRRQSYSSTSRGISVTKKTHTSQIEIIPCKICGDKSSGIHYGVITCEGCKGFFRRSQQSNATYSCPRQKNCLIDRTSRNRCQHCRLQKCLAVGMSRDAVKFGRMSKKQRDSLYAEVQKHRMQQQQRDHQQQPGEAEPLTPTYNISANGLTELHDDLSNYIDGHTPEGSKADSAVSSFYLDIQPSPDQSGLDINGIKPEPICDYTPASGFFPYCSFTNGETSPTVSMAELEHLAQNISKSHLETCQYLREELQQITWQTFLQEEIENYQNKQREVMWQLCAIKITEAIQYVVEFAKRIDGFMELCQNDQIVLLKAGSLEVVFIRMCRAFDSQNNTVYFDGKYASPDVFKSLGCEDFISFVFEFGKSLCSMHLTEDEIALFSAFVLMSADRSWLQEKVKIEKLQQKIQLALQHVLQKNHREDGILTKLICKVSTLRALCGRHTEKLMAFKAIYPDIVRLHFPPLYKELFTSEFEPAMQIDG
Mac1 fbg inh: inhibitors of human CD11b/CD18 binding to fibrinogen; P05107+P11215; K562 CD11b/CD18 adhesion to fibrinogen, ATPlite luminescence; Mn2+ added to activate the integrin; inhibition, % at 10 µM; 93,000 compounds, 0.54% hits; AID 1497;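 active = primary inhibition of 50% or more at 10 µM, then 40% or more on retest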
MT1-MMP txn act: MT1-MMP promoter transcription activation. HT1080 MT1-MMP promoter luciferase reporter, luminescence, overnight; active compounds read high. activation factor at 10 µM. 86,000 compounds, 0.16% hits;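 active = activation factor of at least 2 for MT1-MMP transcription at 10 µM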
* marks the source's active call; other numbers are inactive results; x = no result given. Shown are actives, neighbours in structure and some others; about 2.2% of the full set was active somewhere.

SMILES | SF-1 act | Candida biofilm | Mac1 fbg enh | RORa activator | Mac1 fbg inh | MT1-MMP txn act
C=C(C)CSc1nncn1/N=C/c1ccc(OC)cc1 | 55* | 8 | -3 | 49* | 10 | 1.9
Cc1cccc(NC(=O)c2ccoc2C)n1 | x | x | -3 | x | -14 | x
COC(=O)[C@@H]1C[C@@]2(O)[C@@H](O)[C@@H](O)[C@@H](O)C[C@H]2N1C/C=C/c1ccccc1 | x | x | x | x | x | 1.1
Clc1ccccc1-c1nnc(-c2ccccc2Cl)o1 | x | 7 | x | x | x | 1.4
COc1cccc(-c2nn(C)c3sc(C(=O)Nc4ccc5c(c4)OCCO5)cc23)c1 | 80* | 7 | 5 | 56* | 1 | 1.8
Cc1ccc(C(=O)N/N=C(/CC(=O)c2cccs2)C(F)(F)F)cc1 | x | x | -9 | x | 98* | x
Cc1ccccc1NC(=O)c1cnc2ccccn2c1=O | -16 | x | -2 | -54 | -6 | x
CC1CCN(C(=O)CN2C(=O)c3ccccc3S2(=O)=O)CC1 | -11 | 9 | 2 | 26 | 2 | 1.6
O=C(CSc1nnnn1-c1ccccc1)NC(=O)Nc1ccc2c(c1)OCCO2 | 72* | 1 | -3 | 52* | 10 | 1.6
Cc1ccc(S(=O)(=O)c2c(C)cc(C)nc2Cl)c(C)c1 | x | x | -3 | x | 4 | x
COc1ccc(C(=O)c2ccc(OC)c(N)c2)cc1N | 42 | x | 7 | 66* | 41 | 0.8
O=C(O)c1ccccc1COc1ccccc1Cl | -11 | 8 | 3 | -13 | -16 | 1.1
COc1ccc(S(=O)(=O)N(C(C)=O)c2ccc(OC(C)=O)c3ccccc23)cc1[N+](=O)[O-] | x | x | 1 | x | 3 | x
COc1ccc(CC(=O)N2CCN(c3ccccn3)CC2)cc1OC | 6 | -4 | -2 | 0 | -6 | 1.1
CC(C)(C)C(=O)NC(c1ccc(Cl)cc1)[C@]1(C)C[C@H]1C1CCCCC1 (stereo not given in full) | x | x | x | x | x | 1.3
CC(=O)c1c(N2CCCCC2)nc(=S)n(Cc2ccccc2)c1C | x | x | 2 | x | 52* | x
COC(=O)C1C(=O)c2c([nH]c(C(=O)OC3CCCCCC3)c2C)CC1C (stereo not given) | 38 | 7 | 4 | 74* | -2 | 1.3
CC(=NC1CC1)c1c(-c2ccccc2)[nH]n(-c2nc3ccccc3s2)c1=O | x | x | -5 | x | 1 | x
O=C(OC1CCCCC1)c1ccc2c(c1)C1C=CCC1C(C(=O)O)N2 (stereo not given) | 23 | x | 150* | 17 | -59 | x
CCN(CC)c1ccc(NC(=O)c2cc(Cl)ccc2OC)cc1 | x | 5 | -6 | x | -20 | 1.5
C=CCNc1oc(-c2ccc(OC)cc2)nc1C#N | 57* | 3 | -1 | 10 | -19 | 1.3
O=C(O)CN(CC(=O)O)CC(=O)O | x | 6 | x | x | x | 1.1
O=C(C(Sc1ccccc1)c1ccccc1)N1CCOCC1 (stereo not given) | x | x | -7 | x | -1 | x
Cc1cc(C)c(S(=O)(=O)/N=C2\C=CC(=O)C(Cl)=C2)c(C)c1 | x | 4 | 27 | x | 67* | 1.4
CC(=C/C(=O)O)/C(=C/c1ccccc1)C(=O)O | x | x | -3 | x | -2 | x
SMILES | SF-1 act | Candida biofilm | Mac1 fbg enh | RORa activator | Mac1 fbg inh | MT1-MMP txn act
O=c1/c(=C\c2ccc3c(c2)OCO3)sc2n1CCCN=2 | 49 | 5 | -4 | 55* | -9 | 1.1
O=C(Nc1nc(-c2cccs2)cs1)c1ccc(Cl)s1 | 34 | -1 | x | 68* | x | 1.4
COc1cc(NC(=O)c2cc(C(C)C)on2)c(OC)cc1Cl | x | 0 | -3 | x | 8 | x
O=C(C[n+]1cnn(CC(=O)c2ccc(Cl)cc2Cl)c1)c1ccc([N+](=O)[O-])cc1 | x | x | 0 | x | -5 | x
CCOCCCNc1nc2ccccc2[nH]1 | 7 | 9 | -3 | 12 | -11 | 1.1
COc1ccc([C@H]2[C@H](C(=O)C(C)(C)C)N3N=Cc4ccccc4C3[C@]23N=C(c2ccccc2)OC3=O)cc1OC (stereo not given in full) | x | 8 | 91* | x | -3 | 1.1
O=C(CNc1ccc2ccccc2c1)N/N=C/C=C/c1cccc([N+](=O)[O-])c1 | x | x | 44 | x | 9 | x
c1cncc(C2Nc3ccccc3-c3nc4ccccc4n32)c1 (stereo not given) | 38 | 6 | -3 | 58* | 6 | x
N#Cc1c(C(F)(F)F)cc(-c2ccc(Cl)cc2)[nH]c1=O | x | x | -11 | x | 104* | x
Cc1ccc(S(=O)(=O)N(C(=O)c2ccncc2)c2ccc(OC(=O)c3ccncc3)c3ccccc23)c(C)c1 | x | x | -1 | x | 72* | x
COc1ccc(-c2nc(C#N)c(NCC3CCCO3)o2)cc1OC (stereo not given) | 19 | 10 | 4 | 53* | 4 | 1.4
O=C(CSc1nc2ccccc2o1)Nc1nc2ccc(Br)cc2s1 | x | x | 34 | x | 36 | x
COc1ccc2c(c1)CCc1c(C(=O)N3CCCCCC3)noc1-2 | 57* | 3 | -2 | 5 | -1 | 1.6
COc1cc(OC)cc(-c2nc3cc(C)ccc3o2)c1 | 72* | 4 | 9 | 57* | -27 | 1.3
O=C(Nc1ccc(NC(=O)c2ccco2)nc1)c1cccnc1 | 55* | 11 | x | 22 | x | 1.2
COc1cccc2c(=O)c(SC(F)(F)C(F)C(F)(F)F)c(C)[nH]c12 (stereo not given) | 51* | 6 | -5 | 46 | -1 | 1.6
CN(C)c1ccc(C(=O)OCc2ccccc2)cc1 | x | 43* | 1 | x | -7 | 1
CCCCCCn1ccc(=N)cc1 | 12 | -4 | -5 | -12 | 56* | 1
O=C(Nc1c(C(=O)Nc2cccc(F)c2)oc2ccccc12)c1ccc2c(c1)OCO2 | 10 | 7 | x | -8 | x | 1.1
CCCC[C@@H]1C[C@H]1C(NC(=O)Cc1ccccc1)c1ccc(Cl)cc1 (stereo not given in full) | x | x | x | x | x | 1.2
COC(=O)c1ccc(NC(=O)Cn2nc(SC)n(N)c2=S)cc1 | 0 | 27* | -2 | -6 | -7 | 1.1
CC(C)(C)NC(=O)NC(=O)COc1ccccc1C#N | 60* | 7 | -3 | 47 | -13 | 1
CC(OC(=O)c1ccc([N+](=O)[O-])s1)C(=O)Nc1ncc(Cl)cc1Cl (stereo not given) | x | x | 5 | x | 1 | x
COC(=O)[C@@]1(Cc2ccccc2)[C@H]2c3cc(C(=O)N(C)C)n(Cc4c(CO)[nH]cc(C)c4=O)c3C[C@H]2CN1C(=O)c1ccccc1 | x | x | x | x | x | 1
O=C(CSC1=NS(=O)(=O)c2ccccc21)Nc1ccccc1 | -4 | 13 | -6 | 4 | 72* | 0.9
c1csc(C(c2nnnn2C2CCCC2)N2CCCC3(CCCCC3)C2)c1 (stereo not given) | x | 5 | 0 | x | 54 | 1.1
Cc1ccc(N(C(C)C(=O)O)S(=O)(=O)c2cccnc2)cc1 (stereo not given) | -1 | 24* | 0 | -21 | -4 | 1.1
CC(=O)c1cccc(NC(=O)c2cnn3ccccc23)c1 | 67* | 8 | -2 | 9 | 8 | 1
